According to ChEMBL document CHEMBL1128722, “Mechanism-based isocoumarin inhibitors for human leukocyte elastase. Effect of the 7-amino substituent and 3-alkoxy group in 3-alkoxy-7-amino-4-chloroisocoumarins on inhibitory potency” (J Med Chem, 1995):
Blank lines part the entries; values can stand above or below the compound they belong to.

Tests used:
[1] = Half-life for hydrolysis was determined from kinetic constant.; type: ADME
In short: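 Spontaneous hydrolysis in 0.1 M HEPES, 0.5 M NaCl, pH 7.5, 10% v/v DMSO final, 25 °C. Inhibitor added from 2.9–5.0 mM DMSO stock. Ring opening followed as absorbance decrease at 385 nm (ε385 = 3300 M⁻¹ cm⁻¹). Half-life from the first-order rate. Two determinations, standard errors ±15% or less.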

[2] = target: T1, Neutrophil elastase (Homo sapiens) (UniProt P08246); experiment: The second order inactivation rate constant expressed as inhibition of human leukocyte elastase (HLE). Inhibitor concentrations were 0.07-710 uM
T1 sequence (whole entry): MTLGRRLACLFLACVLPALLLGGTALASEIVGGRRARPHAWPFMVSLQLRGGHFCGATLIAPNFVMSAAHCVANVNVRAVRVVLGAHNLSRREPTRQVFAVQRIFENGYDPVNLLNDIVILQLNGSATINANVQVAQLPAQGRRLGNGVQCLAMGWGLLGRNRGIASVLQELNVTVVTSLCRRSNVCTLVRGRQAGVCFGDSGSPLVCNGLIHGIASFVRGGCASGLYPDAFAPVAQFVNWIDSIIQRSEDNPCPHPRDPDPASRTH
In short: (§1)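 Kitz–Wilson incubation method. Enzyme was preincubated with inhibitor (added in DMSO) in 0.1 M HEPES, 0.5 M NaCl, pH 7.5, at 25 °C. Aliquots were taken over time and diluted into pNA substrate: HLE MeO-Suc-Ala-Ala-Pro-Val-pNA (0.2–0.5 mM), PPE Suc-Ala-Ala-Ala-pNA, ChT and Cat G Suc-Val-Pro-Phe-pNA (0.4–0.5 mM). Release was read at 410 nm. kobs/[I] from ln(v0/vt) vs time. Mean of two determinations. Fast rates measured with equimolar inhibitor and enzyme.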

[3] = target: T2, Chymotrypsin-like elastase family member 2A (Sus scrofa) (UniProt P08419); experiment: The second order inactivation rate constant expressed as inhibition of porcine pancreatic elastase (PPE).Inhibitor concentrations were 0.04-2.0 mM
T2 sequence (whole entry): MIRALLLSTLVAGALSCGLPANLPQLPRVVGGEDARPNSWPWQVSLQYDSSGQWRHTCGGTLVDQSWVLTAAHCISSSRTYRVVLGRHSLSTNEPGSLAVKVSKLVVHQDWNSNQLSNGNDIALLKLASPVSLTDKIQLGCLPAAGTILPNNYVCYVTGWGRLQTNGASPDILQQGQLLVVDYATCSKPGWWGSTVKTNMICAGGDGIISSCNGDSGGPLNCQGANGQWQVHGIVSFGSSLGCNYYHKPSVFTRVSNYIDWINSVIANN

[4] = target: T1, Neutrophil elastase (Homo sapiens); experiment: Second order inactivation rate constant for inhibition of human leukocyte elastase.; in short: as §1
[5] = target: T1, Neutrophil elastase (Homo sapiens); experiment: Inhibition of human leukocyte elastase.; in short: as §1
[6] = target: T3, Cathepsin G (Homo sapiens) (UniProt P08311); experiment: Inhibition of cathepsin G(Cat G) at 35-710 uM; in short: as §1
T3 sequence (whole entry): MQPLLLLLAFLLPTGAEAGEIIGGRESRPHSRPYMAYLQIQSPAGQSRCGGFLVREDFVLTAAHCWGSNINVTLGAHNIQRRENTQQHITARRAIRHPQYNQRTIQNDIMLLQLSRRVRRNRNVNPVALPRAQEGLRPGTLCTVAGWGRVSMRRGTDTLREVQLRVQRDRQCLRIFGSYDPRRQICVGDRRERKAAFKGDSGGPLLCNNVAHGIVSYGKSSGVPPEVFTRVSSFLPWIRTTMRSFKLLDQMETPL

[7] = target: T1, Neutrophil elastase (Homo sapiens); experiment: Inhibition of human leukocyte elastase(HLE) at 0.7-1.7 uM; in short: as §1
[8] = target: T3, Cathepsin G (Homo sapiens); experiment: Inhibition of cathepsin G at 35-710 uM; in short: as §1
[9] = target: Chymotrypsinogen A (Bos taurus) (UniProt P00766); experiment: The second order inactivation rate constant was expressed as inhibition of chymotrypsin (ChT).Inhibitor concentrations were 360-570 uM; in short: as §1
[10] = target: T1, Neutrophil elastase (Homo sapiens); experiment: The second order inactivation rate constant was expressed as inhibition of human leukocyte elastase (HLE). Inhibitor concentrations were 0.4-4 uM; in short: as §1
[11] = target: T2, Chymotrypsin-like elastase family member 2A (Sus scrofa); experiment: The second order inactivation rate constant was expressed as inhibition of porcine pancreatic elastase (PPE).Inhibitor concentrations were 2-600 uM; in short: as §1

- half-life [1]: 6.4 h
- K obs / 1 [2]: 140000 M⁻¹ s⁻¹
- K obs / 1 [3]: 13 M⁻¹ s⁻¹
SMILES: C[C@@H](OC(=O)Nc1ccccc1)C(=O)Nc1ccc2c(Cl)c(OCCBr)oc(=O)c2c1

- k obs / 1 [4]: 390 M⁻¹ s⁻¹
- [I] [5]: 7.8 µM
SMILES: COCCOc1oc(=O)c2cc(N)ccc2c1Cl

- K obs / 1 [2]: > 570000 M⁻¹ s⁻¹
- inhibition [6]: 21%
- K obs / 1 [3]: 2660 M⁻¹ s⁻¹
SMILES: C[C@@H](NC(=O)Nc1ccc2c(Cl)c(OCCBr)oc(=O)c2c1)c1ccccc1

- inhibition [6]: 17%
- K obs / 1 [3]: 4 M⁻¹ s⁻¹
SMILES: O=C(Nc1ccccc1)Nc1ccc2c(Cl)c(OCCCBr)oc(=O)c2c1

- k obs / 1 [7]: > 180000 M⁻¹ s⁻¹
SMILES: CCCOc1oc(=O)c2cc(NC(=O)OCC)ccc2c1Cl

- K obs / 1 [3]: 6600 M⁻¹ s⁻¹
- K obs / 1 [8]: 56 M⁻¹ s⁻¹
SMILES: CC(C)(C)NC(=O)Nc1ccc2c(Cl)c(OCCBr)oc(=O)c2c1

- K obs / 1 [2]: 146000 M⁻¹ s⁻¹
- inhibition [6]: 19%
- K obs / 1 [3]: 50 M⁻¹ s⁻¹
SMILES: CC(C)(C)OC(=O)N[C@@H](Cc1ccccc1)C(=O)Nc1ccc2c(Cl)c(OCCBr)oc(=O)c2c1

- k obs / 1 [4]: 2000 M⁻¹ s⁻¹
- [I] [5]: 26 µM
SMILES: CC(C)Oc1oc(=O)c2cc(N)ccc2c1Cl

- K obs / 1 [3]: 3650 M⁻¹ s⁻¹
- K obs / 1 [8]: 240 M⁻¹ s⁻¹
SMILES: CC(C)(C)CC(=O)Nc1ccc2c(Cl)c(OCCBr)oc(=O)c2c1

- half-life [1]: 26 h
- K obs / 1 [2]: 170000 M⁻¹ s⁻¹
- K obs / 1 [3]: 12 M⁻¹ s⁻¹
SMILES: CC(C)(C)OC(=O)N[C@@H](Cc1c[nH]c2ccccc12)C(=O)Nc1ccc2c(Cl)c(OCCBr)oc(=O)c2c1

- half-life [1]: 4.6 h
- k obs / 1 [4]: 54000 M⁻¹ s⁻¹
- [I] [5]: 2.6 µM
SMILES: CCCOc1oc(=O)c2cc(N)ccc2c1Cl

- half-life [1]: 3.6 h
- k obs / 1 [4]: 9400 M⁻¹ s⁻¹
- [I] [5]: 4 µM
SMILES: CCOc1oc(=O)c2cc(N)ccc2c1Cl

- half-life [1]: 3.3 h
- k obs / 1 [4]: 10000 M⁻¹ s⁻¹
- [I] [5]: 6 µM
SMILES: COc1oc(=O)c2cc(N)ccc2c1Cl

- K obs / 1 [2]: 230000 M⁻¹ s⁻¹
- K obs / 1 [3]: 1670 M⁻¹ s⁻¹
- K obs / 1 [8]: 46 M⁻¹ s⁻¹
SMILES: C[C@H](NC(=O)OC(C)(C)C)C(=O)N[C@@H](C)C(=O)Nc1ccc2c(Cl)c(OCCBr)oc(=O)c2c1

- K obs / 1 [2]: > 440000 M⁻¹ s⁻¹
- K obs / 1 [3]: 9900 M⁻¹ s⁻¹
- K obs / 1 [8]: 77 M⁻¹ s⁻¹
SMILES: C[C@H](NC(=O)Nc1ccc2c(Cl)c(OCCBr)oc(=O)c2c1)c1ccccc1

- k obs / 1 [7]: > 250000 M⁻¹ s⁻¹
SMILES: CCCOc1oc(=O)c2cc(NC(=O)CCc3ccccc3)ccc2c1Cl

- K obs / 1 [2]: 49000 M⁻¹ s⁻¹
- K obs / 1 [3]: 32 M⁻¹ s⁻¹
SMILES: Cc1ccc(C(=O)N[C@@H](Cc2ccccc2)C(=O)Nc2ccc3c(Cl)c(OCCBr)oc(=O)c3c2)cc1

- K obs / 1 [3]: 11 M⁻¹ s⁻¹
SMILES: O=C(CCc1ccccc1)Nc1ccc2c(Cl)c(OCCBr)oc(=O)c2c1

- K obs / 1 [2]: 30000 M⁻¹ s⁻¹
- K obs / 1 [3]: 11 M⁻¹ s⁻¹
SMILES: O=C(N[C@@H](Cc1ccccc1)C(=O)Nc1ccc2c(Cl)c(OCCBr)oc(=O)c2c1)c1ccccc1

- k obs / 1 [7]: > 120000 M⁻¹ s⁻¹
SMILES: CCCOc1oc(=O)c2cc(NC(=O)CCC)ccc2c1Cl

- K obs / 1 [2]: 646000 M⁻¹ s⁻¹
- K obs / 1 [3]: 4470 M⁻¹ s⁻¹
- K obs / 1 [8]: 77 M⁻¹ s⁻¹
SMILES: CC(C)NC(=O)Nc1ccc2c(Cl)c(OCCBr)oc(=O)c2c1

- half-life [1]: > 48 h
- K obs / 1 [2]: 310000 M⁻¹ s⁻¹
- K obs / 1 [3]: 20 M⁻¹ s⁻¹
SMILES: C[C@@H](NC(=O)Nc1ccc2c(Cl)c(OCCBr)oc(=O)c2c1)c1cccc2ccccc12

SMILES: O=c1oc(OCCBr)c(Cl)c2ccc(N[N+](=O)[O-])cc12
- K obs / 1 [2]: 65600 M⁻¹ s⁻¹
- K obs / 1 [3]: 6330 M⁻¹ s⁻¹
- K obs / 1 [8]: 710 M⁻¹ s⁻¹

- k obs / 1 [7]: > 210000 M⁻¹ s⁻¹
SMILES: CCCOc1oc(=O)c2cc(NC(=O)c3cccc([N+](=O)[O-])c3)ccc2c1Cl

- K obs / 1 [2]: > 170000 M⁻¹ s⁻¹
- K obs / 1 [3]: 2730 M⁻¹ s⁻¹
SMILES: COC(=O)CCCC(=O)Nc1ccc2c(Cl)c(OCCBr)oc(=O)c2c1

- K obs / 1 [9]: 350 M⁻¹ s⁻¹
- K obs / 1 [10]: 39000 M⁻¹ s⁻¹
- K obs / 1 [11]: 3500 M⁻¹ s⁻¹
SMILES: COc1oc(=O)c2cc(NC(=O)CBr)ccc2c1Cl

- K obs / 1 [2]: 480000 M⁻¹ s⁻¹
- inhibition [6]: 23%
- K obs / 1 [3]: 3010 M⁻¹ s⁻¹
SMILES: O=C(NCc1ccccc1)Nc1ccc2c(Cl)c(OCCBr)oc(=O)c2c1

- k obs / 1 [7]: > 150000 M⁻¹ s⁻¹
SMILES: CCCOc1oc(=O)c2cc(NC(=O)CSC)ccc2c1Cl
